For the first assay, the system named is Rattus norvegicus. Description: Antihyperlipidemic activity in Charles Foster rat assessed as reduction of triton WR-1339-induced plasma post heparin lipolytic activity assessed per mL of plasma at 100 mg/kg, po after 18 hrs. Set-up: scale not given: the % may be the effect or the level left. It is filed as functional. A digest of the protocol: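 Male Charles Foster rats (100–150 g), six per group. Triton WR-1339 400 mg/kg ip together with an oral 100 mg/kg dose in gum acacia suspension. Diet was withdrawn and vehicle controls were included. At 18 h, EDTA plasma was taken from retro-orbital blood. Post-heparin lipolytic activity was measured spectrophotometrically as nmol free fatty acid formed/h/ml plasma. Mean SD.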
As for `Cc1ccc(C(=O)CNC(=O)/C=C/c2ccc(O)cc2)cc1`, the Activity amounted to 19%.

Take `Cc1ccc(C)c(OCCCC(C)(C)C(=O)O)c1` [GEMFIBROZIL]: the Activity was determined as 23%.

Turning to `Cc1ccc(C(O)CNC(=O)/C=C/c2ccc(Cl)c(Cl)c2)cc1` (racemic), the Activity came out at 14%.

Take `Cc1ccc(C(O)CNC(=O)c2ccc(Cl)c([N+](=O)[O-])c2)cc1` (racemic): the Activity worked out at 8%.

Consider `Cc1ccc(C(=O)CNC(=O)/C=C/c2ccccc2O)cc1`, for which the Activity stood at 10%.

In the case of `Cc1ccc(C(=O)CNC(=O)/C=C/c2ccc(OS(=O)(=O)c3ccc(C)cc3)cc2)cc1`, the Activity is 7%.

`Cc1ccc(C(=O)CNC(=O)Cc2ccc(F)cc2)cc1`: the Activity was 6%.

For the compound `COc1cc(/C=C/C(=O)NCC(O)c2ccc(C)cc2)ccc1O` (mixture of isomers), the Activity was 21%.

System in a further assay: not listed separately
Description: Antioxidant activity assessed as hydroxyl radical scavenging activity by measuring malondialdehyde formation at 100 mg/ml after 90 mins by thiobarbituric acid method. It is filed as functional. A digest of the protocol:
(§1)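 Non-enzymic hydroxyl radical generation: deoxyribose 2.8 mM, FeSO4 2 mM, sodium ascorbate 2.0 mM and H2O2 2.8 mM in 50 mM KH2PO4 pH 7.4, with or without sample. Incubated at 37 °C for 90 min alongside reference samples and reagent blanks. MDA measured spectrophotometrically by the thiobarbituric acid method.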
`Cc1ccc(C(=O)CNC(=O)/C=C/c2ccc(O)cc2)cc1`: the Activity came to 17%.

`COc1cc(/C=C/C(=O)NCC(O)c2ccc(C)cc2)ccc1O` (mixture of isomers): the Activity is 18%.

The next assay deals with Rattus norvegicus. Description: Antihyperlipidemic activity in Charles Foster rat assessed as reduction of triton WR-1339-induced plasma total cholesterol level at 100 mg/kg, po after 18 hrs. It is filed as functional. Set-up: scale not given: the % may be the effect or the level left. A digest of the protocol:
(§2)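 Male Charles Foster rats (100–150 g), six per group. Triton WR-1339 400 mg/kg ip with simultaneous oral dosing at 100 mg/kg, given as a gum acacia (0.2% w/v) suspension in water. Diet was withdrawn. Vehicle went to the control and triton groups. At 18 h, under thiopentone anaesthesia, retro-orbital blood was taken into EDTA and spun at 4 °C. Plasma diluted 1:3 in saline. TC, TG and PL measured by enzymatic kits. Mean SD.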
Consider `Cc1ccc(C(=O)CNC(=O)/C=C/c2ccc(O)cc2)cc1`, for which the Activity came out at 22%.

As for `Cc1ccc(C)c(OCCCC(C)(C)C(=O)O)c1` [GEMFIBROZIL], the Activity was determined as 33%.

As for `Cc1ccc(C(O)CNC(=O)/C=C/c2ccc(Cl)c(Cl)c2)cc1` (racemic), the Activity is 16%.

Consider `Cc1ccc(C(O)CNC(=O)c2ccc(Cl)c([N+](=O)[O-])c2)cc1` (racemic), for which the Activity was found to be 5%.

As to `Cc1ccc(C(=O)CNC(=O)/C=C/c2ccccc2O)cc1`, the Activity amounted to 11%.

Regarding `Cc1ccc(C(=O)CNC(=O)/C=C/c2ccc(OS(=O)(=O)c3ccc(C)cc3)cc2)cc1`, the Activity is 7%.

For the compound `Cc1ccc(C(=O)CNC(=O)Cc2ccc(F)cc2)cc1`, the Activity was found to be 14%.

`COc1cc(/C=C/C(=O)NCC(O)c2ccc(C)cc2)ccc1O` (mixture of isomers): the Activity is 24%.

A further assay concerns Rattus norvegicus. The experiment in a line: Antihyperlipidemic activity in Charles Foster rat assessed as reduction of triton WR-1339-induced plasma triglyceride level at 100 mg/kg, po after 18 hrs. The assay is classed as functional. Set-up: scale not given: the % may be the effect or the level left. A digest of the protocol: as §2
On to `Cc1ccc(C(=O)CNC(=O)/C=C/c2ccc(O)cc2)cc1`, for which the Activity was found to be 21%.

As to `Cc1ccc(C)c(OCCCC(C)(C)C(=O)O)c1` [GEMFIBROZIL], the Activity worked out at 31%.

Consider `Cc1ccc(C(O)CNC(=O)/C=C/c2ccc(Cl)c(Cl)c2)cc1` (racemic), for which the Activity was 14%.

As to `Cc1ccc(C(O)CNC(=O)c2ccc(Cl)c([N+](=O)[O-])c2)cc1` (racemic), the Activity turned out to be 11%.

Regarding `Cc1ccc(C(=O)CNC(=O)/C=C/c2ccccc2O)cc1`, the Activity was 9%.

Regarding `Cc1ccc(C(=O)CNC(=O)/C=C/c2ccc(OS(=O)(=O)c3ccc(C)cc3)cc2)cc1`, the Activity is 4%.

In the case of `Cc1ccc(C(=O)CNC(=O)Cc2ccc(F)cc2)cc1`, the Activity amounted to 11%.

Consider `COc1cc(/C=C/C(=O)NCC(O)c2ccc(C)cc2)ccc1O` (mixture of isomers), for which the Activity is 23%.

System in another assay: not listed separately
Description: Antioxidant activity assessed as xanthine-xanthine oxidase generated superoxide anion scavenging at 100 mg/ml after 30 mins by NBT reduction assay. It is filed as functional. The method, boiled down: (§3)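 Enzymic superoxide generation with xanthine, xanthine oxidase (0.04 U) and nitroblue tetrazolium in 100 mM phosphate buffer pH 8.2, with or without sample. Incubated at 37 °C for 30 min, then stopped with glacial acetic acid. Formazan read at 560 nm. Percent inhibition calculated using ε 7.2 × 10³ M/cm.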
Consider `Cc1ccc(C(=O)CNC(=O)/C=C/c2ccc(O)cc2)cc1`, for which the Activity was 17%.

Take `COc1cc(/C=C/C(=O)NCC(O)c2ccc(C)cc2)ccc1O` (mixture of isomers): the Activity amounted to 21%.

In a further assay the test system is Rattus norvegicus. The experiment in a line: Antihyperlipidemic activity in Charles Foster rat assessed as reduction of triton WR-1339-induced plasma phospholipid level at 100 mg/kg, po after 18 hrs. The assay is classed as functional. Set-up: scale not given: the % may be the effect or the level left. A digest of the protocol: as §2
Consider `Cc1ccc(C(=O)CNC(=O)/C=C/c2ccc(O)cc2)cc1`, for which the Activity is 23%.

For `Cc1ccc(C)c(OCCCC(C)(C)C(=O)O)c1` [GEMFIBROZIL], the Activity is 36%.

Take `Cc1ccc(C(O)CNC(=O)/C=C/c2ccc(Cl)c(Cl)c2)cc1` (racemic): the Activity came to 13%.

Take `Cc1ccc(C(O)CNC(=O)c2ccc(Cl)c([N+](=O)[O-])c2)cc1` (racemic): the Activity amounted to 7%.

Regarding `Cc1ccc(C(=O)CNC(=O)/C=C/c2ccccc2O)cc1`, the Activity is 10%.

Take `Cc1ccc(C(=O)CNC(=O)/C=C/c2ccc(OS(=O)(=O)c3ccc(C)cc3)cc2)cc1`: the Activity amounted to 9%.

Regarding `Cc1ccc(C(=O)CNC(=O)Cc2ccc(F)cc2)cc1`, the Activity is 15%.

Turning to `COc1cc(/C=C/C(=O)NCC(O)c2ccc(C)cc2)ccc1O` (mixture of isomers), the Activity turned out to be 22%.

A further assay relates to Rattus norvegicus. Description: Antihyperlipidemic activity in Charles Foster rat assessed as reduction of triton WR-1339-induced plasma protein level at 100 mg/kg, po after 18 hrs. It is filed as functional. Set-up: scale not given: the % may be the effect or the level left.
For the compound `Cc1ccc(C(=O)CNC(=O)/C=C/c2ccc(O)cc2)cc1`, the Activity was found to be 20%.

For `Cc1ccc(C)c(OCCCC(C)(C)C(=O)O)c1` [GEMFIBROZIL], the Activity was 31%.

In the case of `Cc1ccc(C(O)CNC(=O)/C=C/c2ccc(Cl)c(Cl)c2)cc1` (racemic), the Activity was 15%.

With `Cc1ccc(C(O)CNC(=O)c2ccc(Cl)c([N+](=O)[O-])c2)cc1` (racemic), the Activity was found to be 11%.

As to `Cc1ccc(C(=O)CNC(=O)/C=C/c2ccccc2O)cc1`, the Activity came to 8%.

With `Cc1ccc(C(=O)CNC(=O)/C=C/c2ccc(OS(=O)(=O)c3ccc(C)cc3)cc2)cc1`, the Activity stood at 6%.

With `Cc1ccc(C(=O)CNC(=O)Cc2ccc(F)cc2)cc1`, the Activity turned out to be 19%.

With `COc1cc(/C=C/C(=O)NCC(O)c2ccc(C)cc2)ccc1O` (mixture of isomers), the Activity came out at 21%.

System in a further assay: not listed separately
The experiment in a line: Antioxidant activity assessed as hydroxyl radical scavenging activity by measuring malondialdehyde formation at 200 mg/ml after 90 mins by thiobarbituric acid method. The assay is classed as functional. The method, boiled down: as §1
Take `Cc1ccc(C(=O)CNC(=O)/C=C/c2ccc(O)cc2)cc1`: the Activity was found to be 29%.

For the compound `OC[C@@H](O)[C@@H](O)[C@H](O)[C@H](O)CO`, the Activity was found to be 45%.

Take `COc1cc(/C=C/C(=O)NCC(O)c2ccc(C)cc2)ccc1O` (mixture of isomers): the Activity is 27%.

System in another assay: not listed separately
The experiment in a line: Antioxidant activity against microsomal lipid peroxidation assessed as malondialdehyde formation at 200 mg/ml after 90 mins by thiobarbituric acid method. It is filed as functional.
For `Cc1ccc(C(=O)CNC(=O)/C=C/c2ccc(O)cc2)cc1`, the Activity was determined as 29%.

On to `COc1cc(/C=C/C(=O)NCC(O)c2ccc(C)cc2)ccc1O` (mixture of isomers), for which the Activity turned out to be 23%.

`Cc1c(C)c2c(c(C)c1O)CC[C@@](C)(CCC[C@H](C)CCC[C@H](C)CCCC(C)C)O2`: the Activity was 63%.

System in another assay: not listed separately
Description: Antioxidant activity against microsomal lipid peroxidation assessed as malondialdehyde formation at 100 mg/ml after 90 mins by thiobarbituric acid method. The assay is classed as functional.
Regarding `Cc1ccc(C(=O)CNC(=O)/C=C/c2ccc(O)cc2)cc1`, the Activity was determined as 22%.

As to `COc1cc(/C=C/C(=O)NCC(O)c2ccc(C)cc2)ccc1O` (mixture of isomers), the Activity was 19%.

System in the next assay: not listed separately
The experiment in a line: Antioxidant activity assessed as xanthine-xanthine oxidase generated superoxide anion scavenging at 200 mg/ml after 30 mins by NBT reduction assay. The assay is classed as functional. The method, boiled down:
as §3
In the case of `Oc1ncnc2[nH]ncc12`, the Activity worked out at 69%.

On to `Cc1ccc(C(=O)CNC(=O)/C=C/c2ccc(O)cc2)cc1`, for which the Activity is 31%.

As to `COc1cc(/C=C/C(=O)NCC(O)c2ccc(C)cc2)ccc1O` (mixture of isomers), the Activity turned out to be 32%.

Values taken from ChEMBL document CHEMBL1909603, “Synthesis of novel N-(2-hydroxy-2-p-tolylethyl)-amide and N-(2-oxo-2-p-tolylethyl)-amide derivatives and their antidyslipidemic and antioxidant activity” (2011).
